Laboratory results as given in ChEMBL document CHEMBL3414521, “Discovery of the 2-phenyl-4,5,6,7-Tetrahydro-1H-indole as a novel anti-hepatitis C virus targeting scaffold” (Eur J Med Chem, 2015).
Activity calls are given as the source filed them. No cut-off for these calls is given here.

Assays:
[1] = Cytotoxicity against human Huh7.5 cells after 48 hrs by MTS assay; type: cell-based; conditions: huh-7, 48 h
Procedure, shortened: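 Parental Huh7.5 cells grown in DMEM with 10% FCS without G418, 37 °C, 5% CO2; treated at 6–8 doses for 48 h. Viability by MTS bioreduction to formazan; CC50 as concentration halving MTS conversion relative to DMSO controls, mean ± SD of three independent experiments.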

Hepatitis C virus [2] = experiment: Antiviral activity against HCV genotype 1b infected in HuH7/Rep-Feo1b cells at 50 uM by firefly luciferase reporter gene assay; type: functional, Hepacivirus hominis; conditions: Huh-7
Procedure, shortened: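 Replicon reporter cells (gt 1b in Huh7/Rep-Feo1b, firefly luciferase; gt 2a in Huh7.5-FGR-JC1-Rluc2A, Renilla luciferase) kept in DMEM with 10% FCS and 0.5 mg/mL G418, 37 °C, 5% CO2. About 1×10^4 cells per well were treated at 50 μM for 48 h in 1.0% DMSO. Luciferase signal was read relative to DMSO-treated cells as % inhibition.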

Hepatitis C virus [3] = experiment: Antiviral activity against HCV genotype 1b infected in HuH7/Rep-Feo1b cells by firefly luciferase reporter gene assay; type: functional, cell-based, Hepacivirus hominis; conditions: Huh-7
Procedure, shortened: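 Huh7 cells carrying autonomously replicating gt 1b replicon with firefly luciferase reporter; ~1×10^4 cells/well treated 48 h, 1.0% DMSO final. Primary screen at 50 μM; actives titrated over 8–12 quarter-log dilutions. Luciferase signal relative to DMSO-treated controls; EC50 from dose-response curves, mean ± SD of three independent experiments.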

[4] = Selectivity index, ratio of CC50 for human Huh7.5 cells to EC50 for HCV genotype 1b infected in HuH7/Rep-Feo1b cells; design: species or system Huh-7
Hepatitis C virus [5] = experiment: Antiviral activity against HCV genotype 2a infected in HuH7.5-FGR-JC1_Rluc2A cells at 50 uM by […] luciferase reporter gene assay; type: functional, Hepacivirus hominis
Hepatitis C virus [6] = experiment: Antiviral activity against HCV genotype 2a infected in HuH7.5-FGR-JC1_Rluc2A cells by […]; type: functional, Hepacivirus hominis
[7] = Selectivity index, ratio of CC50 for human Huh7.5 cells to EC50 for HCV genotype 2a infected in HuH7.5-FGR-JC1_Rluc2A cells; design: species or system Huh-7
Hepacivirus hominis = experiment: Inhibition of recombinant HCV hexa histidine-tagged NS5B Cdelta21 RNA dependent RNA polymerase expressed in Escherichia coli at 50 uM after 60 mins by liquid scintillation counting analysis
[8] = tested on: Hepatitis C virus (isolate Con1); experiment: Inhibition of HCV Con1 genotype 1b C-terminal His-tagged NS3 helicase lacking N-terminal protease using fluorescent DNA as substrate at 500 uM
Procedure, shortened: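 Molecular beacon unwinding assay: 12.5 nM NS3h, 5 nM fluorescent DNA substrate, 1 mM ATP, 25 mM MOPS pH 6.5, 1.25 mM MgCl2, 5% DMSO, 5 µg/ml BSA, 0.01% Tween20, 0.05 mM DTT; compounds up to 500 μM.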

[9] = Inhibition of HCV Con1 genotype 1b C-terminal His-tagged NS3 helicase lacking N-terminal protease using ATP/RNA as substrate after 15 mins by malachite green-based assy; design: species or system Hepatitis C virus (isolate Con1)
Procedure, shortened: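 NS3h (con1 gt 1b, C-terminal His-tag, protease-deleted) at 4 nM with 1 μM polyU RNA (nucleotide), 25 mM MOPS pH 6.5, 1.25 mM MgCl2, 1 mM ATP, 33 µg/ml BSA, 0.07% Tween 20, 0.3 mM DTT, 10% DMSO; started with ATP, 15 min, 37 °C. Phosphate by malachite green, A630. Two-fold series 0.5 mM–0.78 µM, duplicate; variable-slope fit, mean ± SD.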

Hepatitis C virus [10] = experiment: Antiviral activity against HCV genotype 1b infected in human MH14 cells assessed as inhibition of replication after 48 hrs by RT-PCR analysis; type: functional; conditions: Hepacivirus hominis
Procedure, shortened: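 Stable gt 1b subgenomic replicon cells (MH-14), reporter-free, exposed to compound; total RNA isolated by spin-column kit, quantified spectrophotometrically, and HCV RNA measured by quantitative RT-PCR.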

[11] = tested on: Internal ribosome entry site (IRES); experiment: Effect on HCV IRES-mediated translation infected in human Huh 7.5 cells by dual-glo luciferase assay; type: cell-based; conditions: Hepacivirus hominis
[12] = biological target: T1, Prostaglandin G/H synthase 2 (Homo sapiens, UniProt P35354); experiment: Effect on cyclooxygenase-2 (unknown origin)-mediated HCV replication in human MH14 cells transfected with pCOX-2-Fluc by luciferase reporter gene assay; type: ADME, cell-based
T1 sequence (P35354 whole entry): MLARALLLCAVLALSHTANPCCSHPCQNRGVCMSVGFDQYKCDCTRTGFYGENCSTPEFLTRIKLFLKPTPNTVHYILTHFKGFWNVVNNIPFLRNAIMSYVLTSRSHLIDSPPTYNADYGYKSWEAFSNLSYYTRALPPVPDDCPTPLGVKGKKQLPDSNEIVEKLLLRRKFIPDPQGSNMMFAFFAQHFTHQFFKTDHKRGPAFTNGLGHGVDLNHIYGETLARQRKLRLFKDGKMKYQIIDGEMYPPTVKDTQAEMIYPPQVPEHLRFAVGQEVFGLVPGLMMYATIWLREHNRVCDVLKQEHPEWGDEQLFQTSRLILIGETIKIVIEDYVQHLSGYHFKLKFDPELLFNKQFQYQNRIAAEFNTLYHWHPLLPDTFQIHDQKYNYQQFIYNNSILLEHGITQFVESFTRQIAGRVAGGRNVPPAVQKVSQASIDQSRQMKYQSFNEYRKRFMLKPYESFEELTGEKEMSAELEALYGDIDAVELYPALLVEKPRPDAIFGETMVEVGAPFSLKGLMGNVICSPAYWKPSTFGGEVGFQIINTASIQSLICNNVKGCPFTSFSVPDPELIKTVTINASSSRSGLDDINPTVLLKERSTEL
Procedure, shortened: (§1)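 MH-14 replicon cells transfected with 300 ng of the reporter plasmid (pCOX-2-FLuc, pHO-1-Luc, pISRE-Luc or p3xARE-Luc); 16 h later treated with compound at 5, 10 and 25 μM or DMSO for 48 h. Firefly luciferase read, normalized to Renilla luciferase for transfection efficiency.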

Heme oxygenase 1 = biological target: T2, Heme oxygenase 1 (Homo sapiens, UniProt P09601); experiment: Effect on heme oxygenase-1 (unknown origin)-mediated HCV replication in human MH14 cells transfected with pHO-1-Luc by luciferase reporter gene assay; type: ADME, cell-based; procedure, shortened: as §1
T2 sequence (P09601 whole entry): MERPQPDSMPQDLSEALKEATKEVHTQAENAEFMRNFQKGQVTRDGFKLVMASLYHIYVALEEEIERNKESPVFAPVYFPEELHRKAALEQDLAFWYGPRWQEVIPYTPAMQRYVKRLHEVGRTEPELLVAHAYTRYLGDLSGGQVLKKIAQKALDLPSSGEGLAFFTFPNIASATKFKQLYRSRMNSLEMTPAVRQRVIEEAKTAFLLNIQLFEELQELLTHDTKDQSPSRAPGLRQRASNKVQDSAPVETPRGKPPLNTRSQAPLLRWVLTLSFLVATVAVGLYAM

[13] = Effect on interferon-stimulated response element (unknown origin)-mediated HCV replication in human MH14 cells transfected with pISRE-Luc by luciferase reporter gene assay; type: ADME, cell-based; procedure, shortened: as §1
[14] = Effect on anti-oxidant response element (unknown origin)-mediated HCV replication in human MH14 cells transfected with p3xARE-Luc by luciferase reporter gene assay; type: ADME, cell-based; procedure, shortened: as §1

`COc1ccc(-c2cc3c(n2Cc2ccccc2)CCCC3)cc1` showed a CC50 [1] of 137 µM, an inhibition at 50 µM (Hepatitis C virus [2]) of 99% and an EC50 (Hepatitis C virus [3]) of 11.8 µM. For the same molecule, the “Ratio CC50/EC50” value [4] was 12, the inhibition at 50 µM (Hepatitis C virus [5]) was 96% and the EC50 (Hepatitis C virus [6]) was 4.9 µM. For the same molecule, the “Ratio CC50/EC50” value [7] was 28, the inhibition (Hepacivirus hominis) was “inactive” and the inhibition [8] was “inactive”. It also gave an IC50 [9] of over 1000 µM.
With `Nc1ccc(-c2cc3c(n2Cc2ccccc2)CCCC3)cc1` the CC50 [1] was 110 µM, the inhibition at 50 µM (Hepatitis C virus [2]) was 66% and the EC50 (Hepatitis C virus [3]) was 12.4 µM. For the same molecule, the “Ratio CC50/EC50” value [4] was 9, the inhibition at 50 µM (Hepatitis C virus [5]) was 88% and the EC50 (Hepatitis C virus [6]) was 8.7 µM. The “Ratio CC50/EC50” value [7] was 13, the inhibition (Hepacivirus hominis) was “inactive” and the inhibition [8] was “inactive”. The IC50 [9] was 417 µM.
In the case of `Fc1ccc(-n2c(-c3ccccc3)cc3c2CCCC3)cc1`, the CC50 [1] is reported as over 200 µM, the inhibition at 50 µM (Hepatitis C virus [2]) is reported as 71% and the EC50 (Hepatitis C virus [3]) is reported as 29.2 µM. The “Ratio CC50/EC50” value [4] was over 7, the inhibition at 50 µM (Hepatitis C virus [5]) was 66% and the EC50 (Hepatitis C virus [6]) was 12.3 µM. The “Ratio CC50/EC50” value [7] was over 16, the inhibition (Hepacivirus hominis) was “inactive” and the inhibition [8] was “inactive”. For the same molecule, the IC50 [9] was over 1000 µM.
In the case of `O=[N+]([O-])c1ccc(-c2cc3c(n2Cc2ccccc2)CCCC3)cc1`, the CC50 [1] is reported as over 200 µM, the inhibition at 50 µM (Hepatitis C virus [2]) is reported as 75% and the EC50 (Hepatitis C virus [3]) is reported as 15 µM. For the same molecule, the “Ratio CC50/EC50” value [4] was 13, the inhibition at 50 µM (Hepatitis C virus [5]) was 98% and the EC50 (Hepatitis C virus [6]) was 7.3 µM. The “Ratio CC50/EC50” value [7] was 27, the inhibition (Hepacivirus hominis) was “inactive” and the inhibition [8] was “inactive”. The IC50 [9] was over 1000 µM.
With `c1ccc(Cn2c(-c3ccccc3)cc3c2CCCC3)cc1` the CC50 [1] was 80.8 µM, the inhibition at 50 µM (Hepatitis C virus [2]) was 95% and the EC50 (Hepatitis C virus [3]) was 7.9 µM. The “Ratio CC50/EC50” value [4] was 10, the inhibition at 50 µM (Hepatitis C virus [5]) was 99% and the EC50 (Hepatitis C virus [6]) was 2.6 µM. The “Ratio CC50/EC50” value [7] was 32, the inhibition (Hepatitis C virus [10]) was “Dose-dependent effect” and the inhibition (Hepacivirus hominis) was “inactive”. For the same molecule, the inhibition [8] was “inactive”, the IC50 [9] was over 1000 µM and the inhibition [11] was “inactive”. The “inhibition (INH)” value [12] was “Not Active”, the “inhibition (INH)” value (Heme oxygenase 1) was “Not Active” and the “inhibition (INH)” value [13] was “Not Active”. For the same molecule, the “inhibition (INH)” value [14] was “Not Active”.
